The record followed here is ChEMBL document CHEMBL4811241, “Revisiting Pyrazolo[3,4-d]pyrimidine Nucleosides as Anti-Trypanosoma cruzi and Antileishmanial Agents” (J Med Chem, 2021).

The structures appear in SMILES notation. pIC50: −log10 of the molar value.

Series [1] can be described thus: Toxicity in Swiss webster mouse infected with Trypanosoma cruzi Y trypomastigotes assessed as animal survival at 2.5 to 25 mg/kg, po bid for 5 days treatment started at 6 days post-infection and measured at 34 days post-infection. Format: organism-based. The settings on record: in vivo, dose 2.5-25 mg/kg, time 29 day. In a few lines:
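Male Swiss Webster mice (18−20 g, 4−5 weeks) were infected i.p. with 10⁴ Y-strain bloodstream trypomastigotes from a donor mouse. Only mice with detectable parasitemia were treated, in groups of six. Oral gavage was given on days 6–10 post-infection, b.i.d. or q.d. as listed, in 10% Tween 80 vehicle, freshly prepared. Infected vehicle controls were included. Mortality was checked daily to 34 dpi as cumulative percentage.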

Series [2] relates to Trypanosoma cruzi. Description: Antitrypanosomal activity against nifurtimox-sensitive Trypanosoma cruzi Tulahuen CL2 infected in Swiss mouse peritoneal macrophages assessed as inhibition of parasite growth measured after 7 days by spectrophotometric analysis. The settings on record: Tulahuen CL2, Peritoneal macrophage, 168 h. In kind it is functional, organism-based.
For series [3], the target named is UGT (Homo sapiens, UniProt O60656+O75310+O75795+P06133+P0DTE4+P0DTE5+P16662+P19224+P22309+P22310+P35503+P35504+P36537+P54855+Q6UWM9+Q9BY64+Q9HAW7+Q9HAW8+Q9HAW9). Put plainly: Metabolic stability of the compound in human liver microsomes S9 fraction assessed as UGT-mediated metabolism by measuring parent compound remaining at 5 uM measured after 60 mins in presence of UDPGA by UPLC-MS analysis. Format: ADME, subcellular. Particulars: read-out: Stabilty. The method, boiled down: (§1)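 Compound at 5 μM with 0.5 mg/mL male mouse or pooled human liver microsomes; reaction started with 2 mM UDPGA. Sampled at 0, 15, 30 and 60 min and quenched in cold acetonitrile with internal standard. Parent remaining measured by UPLC-MS/MS (MRM) as % of the 0 min value.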

The target in series [4] is T1, CYP450 (Homo sapiens, UniProt P04798+P05177+P05181+P08684+P10632+P10635+P11509+P11712+P13584+P20813+P20815+P20853+P24462+P24903+P33260+P33261+P51589+P78329+P98187+Q02928+Q08477+Q16678+Q16696+Q5TCH4+Q6VVX0+Q7Z449+Q8TAV3+Q96SQ9+Q9HB55). Description: Metabolic stability of the compound in human liver microsomes S9 fraction assessed as CYP450-mediated metabolism by measuring parent compound remaining at 5 uM measured after 15 mins in presence of NADPH by UPLC-MS analysis. Format: ADME, subcellular. Particulars: read-out: Stabilty. In a few lines: (§2)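 Compound at 5 μM with 0.5 mg/mL male mouse or pooled human liver microsomes in potassium phosphate buffer; reaction started with 1 mM NADPH. Samples taken at 0, 15, 30 and 60 min and quenched in cold acetonitrile with internal standard. Parent remaining quantified by UPLC-MS/MS in MRM mode and given as % of the 0 min value.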

For series [5], the system named is Trypanosoma cruzi. Put plainly: Antitrypanosomal activity against nifurtimox-sensitive Trypanosoma cruzi Tulahuen CL2 infected in human MRC-5 SV2 cells assessed as inhibition of parasite growth measured after 7 days by spectrophotometric analysis. Format: functional, organism-based. The settings on record: Tulahuen CL2, MRC-5 SV2, 168 h.
Series [6] concerns the target T1, CYP450. Put plainly: Metabolic stability of the compound in human liver microsomes S9 fraction assessed as CYP450-mediated metabolism by measuring parent compound remaining at 5 uM measured after 60 mins in presence of NADPH by UPLC-MS analysis. The settings on record: read-out: Stabilty. In kind it is ADME, subcellular. The method, boiled down:
as §2

Series [7] relates to UGT. Description: Metabolic stability of the compound in mouse liver microsomes S9 fraction assessed as UGT-mediated metabolism by measuring parent compound remaining at 5 uM measured after 30 mins in presence of UDPGA by UPLC-MS analysis. In kind it is ADME, subcellular. Particulars: read-out: Stabilty. In a few lines:
as §1

The next series deals with Leishmania infantum. Description: Antileishmanial activity against amastigote form of Leishmania infantum MHOM/MA(BE)/67 infected in Swiss mouse peritoneal macrophages assessed as reduction in parasite growth treated at 2 hrs post-infection and measured after 5 days by Giemsa staining based microscopic analysis. In kind it is functional, organism-based. Particulars: MHOM/MA(BE)/67, Peritoneal macrophage. In a few lines:
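Swiss mouse peritoneal macrophages, harvested after 2-day potato-starch stimulation, infected 48 h after plating; compounds added 2 h post-infection.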

The subject of series [8] is Trypanosoma cruzi. Description: Antitrypanosomal activity against nifurtimox-sensitive Trypanosoma cruzi Tulahuen CL2 infected in Swiss mouse peritoneal macrophages assessed as inhibition of parasite growth measured after 7 days in presence of ABC transporter inhibitor, verapamil by spectrophotometric analysis. Format: functional, organism-based. Particulars: Tulahuen CL2, Peritoneal macrophage, 168 h. In a few lines: (§3)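 Macrophage-hosted 7-day assay read with CPRG at 540 nm, with compound given together with an ABC transporter inhibitor: cyclosporine A 2 μM, probenecid 700 μM or verapamil 8 μM. IC50 from % reduction versus infected controls.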

Series [9] deals with Trypanosoma cruzi. Put plainly: Antitrypanosomal activity against Trypanosoma cruzi strain Y bloodstream trypomastigotes infected in Swiss Webster mouse assessed as reduction in parasitemia at 25 mg/kg, po bid for 5 days treatment started at 6 days post-infection and measured at 8 days post-infection by light microscopic analysis. Particulars: 48 h, time 2 day. In kind it is functional. The method, boiled down:
(§4)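 Male Swiss Webster mice, 18–20 g, six per group; only mice with detectable parasitemia treated. Oral gavage for 5 consecutive days (6–10 dpi); test compound given b.i.d. in 10% Tween 80, benznidazole once daily, formulations freshly prepared. Parasitemia counted by light microscopy in 5 μL blood; mortality checked daily to 34 dpi.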

In series [10] the test system is CYP450. Description: Metabolic stability of the compound in mouse liver microsomes S9 fraction assessed as CYP450-mediated metabolism by measuring parent compound remaining at 5 uM measured after 30 mins in presence of NADPH by UPLC-MS analysis. Format: ADME, subcellular. Particulars: read-out: Stabilty. In a few lines: as §2
Series [11] is described as follows: Cytotoxicity against Swiss Webster mouse 2D cardiomyocytes assessed as reduction in cell viability measured after 48 hrs by PrestoBlue assay. On the set-up: species or system Cardiac Muscle Cell. The settings on record: read-out: LC50. The method, boiled down:
(§5)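 Mouse embryo heart cells as monolayer (2D) or 3D aggregates (25 × 10³ cells/well on 1% agarose). Uninfected cultures exposed 48 h to rising concentrations. Morphology checked by light microscopy; viability read by PrestoBlue; CC₅₀ determined.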

Series [12] in a line: Cytotoxicity against Swiss Webster mouse 3D cardiomyocytes assessed as reduction in cell viability measured after 48 hrs by PrestoBlue assay. Format: tissue-based, Cardiac Muscle Cell. The method, boiled down:
as §5

Series [13] concerns Trypanosoma cruzi. Description: Antitrypanosomal activity against nifurtimox-sensitive Trypanosoma cruzi Tulahuen CL2 infected in Swiss mouse peritoneal macrophages assessed as inhibition of parasite growth measured after 7 days in presence of ABC transporter inhibitor, probenecid by spectrophotometric analysis. In kind it is functional, organism-based. The settings on record: Tulahuen CL2, Peritoneal macrophage, 168 h. In a few lines: as §3

Series [14] relates to Trypanosoma cruzi. Put plainly: Antitrypanosomal activity against intracellular amastigote form of Trypanosoma cruzi Y infected in Swiss Webster mouse cardiomyocytes assessed as inhibition of parasite growth incubated for 48 hrs by Giemsa staining based microscopic analysis. In kind it is functional, organism-based. The settings on record: Cardiac muscle cell. In a few lines: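 Primary 2D mouse embryo cardiac cell cultures, infected for 24 h, then washed and exposed for 48 h at 37 °C to a serial dilution. Cells fixed and stained with Giemsa; infected cells and parasites per infected cell scored in 200 host cells. Activity expressed from the inhibition index; two independent experiments run in duplicate.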

The subject of series [15] is Trypanosoma cruzi. Description: Antitrypanosomal activity against Trypanosoma cruzi strain Y bloodstream trypomastigotes infected in Swiss Webster mouse assessed as reduction in parasitemia at 2.5 mg/kg, po bid for 5 days treatment started at 6 days post-infection in presence of 10 mg/kg, po Benznidazole by light microscopic analysis. In kind it is functional. Particulars: 120 h, time 5 day. The method, boiled down:
as §4

The nature of series [16]: Selectivity index, ratio of CC50 for human MRC-5 SV2 cells to IC50 for antitrypanosomal activity against nifurtimox-sensitive Trypanosoma cruzi Tulahuen CL2 infected in human MRC-5 SV2 cells. In kind it is toxicity, cell-based. Particulars: read-out: Ratio CC50/IC50. The method, boiled down: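 Ratio of MRC-5SV2 CC50 (3-day resazurin assay) to IC50 against T. cruzi amastigotes in MRC-5SV2 cells (7-day CPRG assay).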

For `Nc1ncnc2c1c(-c1ccc(Cl)cc1)nn2[C@@H]1O[C@H](CO)[C@@H](O)[C@H]1O`, the survival at 696 h in [1] stood at 83%. In addition, the pIC50 with Trypanosoma cruzi [2] was less than 4.19; in the series on Trypanosoma cruzi [5], 6.49; in the series on Leishmania infantum, less than 4.19; in the series on Trypanosoma cruzi [8], less than 4.19; with Trypanosoma cruzi [13], less than 4.19; in the series with Trypanosoma cruzi [14], 6.59. The remaining at 1 h, 5 µM amounted to 104% on UGT [3] and 101% at CYP450 [6]. For the same molecule, the remaining at 0.25 h, 5 µM at CYP450 [4] was found to be 102%. Further, the remaining at 0.5 h, 5 µM in the series on UGT [7] was determined as 115%; in the series with CYP450 [10] it was 103%. Further, the inhibition in vivo at 25 mg/kg with Trypanosoma cruzi [9] was 99%. The CC50 at 48 h in series [11] was 500 µM; in series [12], 200 µM. Moreover, the inhibition in vivo at 2.5 mg/kg with Trypanosoma cruzi [15] was 71%. The selectivity ratio in series [16] is more than 197.
